Reference: ChEMBL document CHEMBL1833950, “Inhibition of steroid sulfatase with 4-substituted estrone and estradiol derivatives” (Bioorg Med Chem, 2011)
Each block holds one compound with its values, some of them ahead of it. Active and inactive are the calls of the source. The calls are words filed in the database; no cut-off is given here.

How the values were obtained:
[1] = molecular target: T1, Steryl-sulfatase (Homo sapiens) (UniProt P08842); assay: Inhibition of human steroid sulfatase using 4-methylumbelliferyl sulfate substrate at 50 uM by fluorescence assay
T1 sequence (whole entry): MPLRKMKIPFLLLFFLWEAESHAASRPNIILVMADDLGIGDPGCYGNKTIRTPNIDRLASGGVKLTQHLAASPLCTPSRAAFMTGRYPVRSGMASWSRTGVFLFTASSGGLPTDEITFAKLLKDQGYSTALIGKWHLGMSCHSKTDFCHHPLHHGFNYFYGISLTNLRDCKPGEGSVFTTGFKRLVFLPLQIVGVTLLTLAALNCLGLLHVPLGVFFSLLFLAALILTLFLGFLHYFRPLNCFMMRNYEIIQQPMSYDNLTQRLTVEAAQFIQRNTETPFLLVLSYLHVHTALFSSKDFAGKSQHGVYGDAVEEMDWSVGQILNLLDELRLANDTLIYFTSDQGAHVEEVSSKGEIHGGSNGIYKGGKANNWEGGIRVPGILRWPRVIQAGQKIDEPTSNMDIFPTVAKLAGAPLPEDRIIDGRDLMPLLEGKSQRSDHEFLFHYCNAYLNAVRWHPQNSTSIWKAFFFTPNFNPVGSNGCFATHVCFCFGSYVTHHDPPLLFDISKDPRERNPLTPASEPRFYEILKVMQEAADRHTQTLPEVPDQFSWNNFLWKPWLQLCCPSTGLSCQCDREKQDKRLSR

[2] = molecular target: T1, Steryl-sulfatase (Homo sapiens); assay: Inhibition of human steroid sulfatase using 4-methylumbelliferyl sulfate as substrate at 10 uM by fluorescence assay
Steryl-sulfatase [3] = molecular target: T2, Steryl-sulfatase (Homo sapiens, UniProt P08842); assay: (§1) Inhibition of human steroid sulfatase using 4-methylumbelliferyl sulfate substrate after 10 mins by fluorescence assay
T2 sequence (P08842 whole entry): T1 sequence (whole entry)
Method in brief: (§2)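 Inhibitor is added in DMSO/Tris (1:1) and the reaction is started with enzyme. 4-MUS is 200 µM final. 4-Methylumbelliferone fluorescence (ex 360/em 460 nm) is followed for 10 min at 25 °C. Triplicates; percent activity is taken versus an inhibitor-free control and IC50 derived.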

[4] = Aqueous solubility of the compound; assay type: physicochemical; conditions: buffer
[5] = molecular target: T1, Steryl-sulfatase (Homo sapiens); assay: as §1; method in brief: as §2
[6] = molecular target: T1, Steryl-sulfatase (Homo sapiens); assay: Reversible inhibition of human steroid sulfatase using 4-methylumbelliferyl sulfate as substrate at 50 uM after 10 mins by fluorescence assay
[7] = molecular target: T1, Steryl-sulfatase (Homo sapiens); assay: Reversible inhibition of human steroid sulfatase using 4-methylumbelliferyl sulfate substrate assessed as enzyme activity recovery at 1 uM after 60 mins by fluorescence assay; design: scale not given: the % may be the effect or the level left
Method in brief: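 Aliquots are assayed with 4 mM 4-MUS at 0 and 60 min. The rest is dialysed against 0.1 M Tris-HCl pH 7.0, 0.1% Triton X-100, with activity measured at 540, 1020 and 1500 min. Triplicates, with an inhibitor-free control.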

Steryl-sulfatase [8] = molecular target: T2, Steryl-sulfatase; assay: Inhibition of human steroid sulfatase using 4-methylumbelliferyl sulfate substrate over 50 mins by Kitz-Wilson plot analysis
Steryl-sulfatase [9] = molecular target: T2, Steryl-sulfatase; assay: Time-dependent inhibition of human steroid sulfatase using 4-methylumbelliferyl sulfate substrate by Kitz-Wilson plot analysis
[10] = molecular target: T1, Steryl-sulfatase (Homo sapiens); assay: Ratio of Kinact to Ki for human steroid sulfatase after 5 mins by Kitz-Wilson plot analysis
[11] = molecular target: T1, Steryl-sulfatase (Homo sapiens); assay: (§3) Inhibition of human steroid sulfatase using 4-methylumbelliferyl sulfate substrate after 5 mins by Kitz-Wilson plot analysis
[12] = molecular target: T1, Steryl-sulfatase (Homo sapiens); assay: Inhibition of human steroid sulfatase using 4-methylumbelliferyl sulfate substrate at 1 uM after 60 mins by fluorescence assay
Steryl-sulfatase [13] = molecular target: T2, Steryl-sulfatase; assay: as §3
Steryl-sulfatase [14] = molecular target: T2, Steryl-sulfatase; assay: Inhibition of human purified steroid sulfatase; method in brief: as §2
[15] = molecular target: T1, Steryl-sulfatase (Homo sapiens); assay: Inhibition of human steroid sulfatase using 4-methylumbelliferyl sulfate substrate at 10 uM after 60 mins by fluorescence assay
Steryl-sulfatase [16] = molecular target: T2, Steryl-sulfatase; assay: Non-Competitive inhibition of human steroid sulfatase using 4-methylumbelliferyl sulfate substrate by Lineweaver-Burk plot analysis
Steryl-sulfatase [17] = molecular target: T2, Steryl-sulfatase; assay: Mixed type inhibition of human steroid sulfatase using 4-methylumbelliferyl sulfate substrate by Lineweaver-Burk plot analysis

inhibition [1]: 43%
Compound: C[C@]12CC[C@@H]3c4ccc(O)c(N)c4CC[C@H]3[C@@H]1CC[C@@H]2O

Inhibition activity (active/inactive) [2]: inactive
IC50 (Steryl-sulfatase [3]): 224000 nM
solubility [4]: soluble
Compound: C[C@]12CC[C@@H]3c4cc(C=O)c(O)c(C=O)c4CC[C@H]3[C@@H]1CCC2=O

inhibition [1]: 46%
Compound: C[C@]12CC[C@@H]3c4ccc(O)c(CO)c4CC[C@H]3[C@@H]1CCC2=O

IC50 (Steryl-sulfatase [3]): 26000 nM
Compound: C[C@]12CC[C@@H]3c4cc([N+](=O)[O-])c(O)c([N+](=O)[O-])c4CC[C@H]3[C@@H]1CCC2=O

Compound: C[C@]12CC[C@@H]3c4ccc(O)c(Br)c4CC[C@H]3[C@@H]1CCC2=O
IC50 (Steryl-sulfatase [3]): 4800 nM

inhibition [1]: 4%
Compound: C[C@]12CC[C@@H]3c4ccc(O)c(CN)c4CC[C@H]3[C@@H]1CC[C@@H]2O

IC50 (Steryl-sulfatase [3]): 3300 nM
Compound: C[C@]12CC[C@@H]3c4ccc(O)c(F)c4CC[C@H]3[C@@H]1CCC2=O

Compound: C[C@]12CC[C@@H]3c4cc([N+](=O)[O-])c(O)cc4CC[C@H]3[C@@H]1CCC2=O
IC50 (Steryl-sulfatase [3]): 17000 nM

Inhibition activity (active/inactive) [2]: inactive
inhibition [5]: inactive
inhibition [6]: < 50%
Compound: C[C@]12CC[C@@H]3c4cc([N+](=O)[O-])c(O)c(C=O)c4CC[C@H]3[C@@H]1CCC2=O

Activity [7]: 14%
Ki (Steryl-sulfatase [8]): 85 nM
Ki (Steryl-sulfatase [9]): 85 nM
Ratio [10]: 2.3 ×10⁵ /M/min
Kinact [11]: 0.021 min⁻¹
Inhibition activity (active/inactive) [2]: Active
inhibition [5]: Dose-dependent effect
inhibition [12]: 95%
Compound: C[C@]12CC[C@@H]3c4ccc(O)c(C=O)c4CC[C@H]3[C@@H]1CC[C@@]2(O)Cc1ccccc1

Activity [7]: 2%
Ki (Steryl-sulfatase [9]): 1500 nM
Ratio [10]: 1 ×10⁵ /M/min
Ki (Steryl-sulfatase [13]): 1500 nM
Kinact [11]: 0.13 min⁻¹
Ki (Steryl-sulfatase [14]): 1500 nM
Compound: C[C@]12CC[C@@H]3c4ccc(O)c(C=O)c4CC[C@H]3[C@@H]1CCC2=O

Ki (Steryl-sulfatase [3]): 250 nM
Compound: C[C@]12CC[C@@H]3c4ccc(O)cc4CC[C@H]3[C@@H]1CC[C@@]2(O)Cc1ccccc1

inhibition [15]: 15%
Compound: C[C@]12CC[C@@H]3c4cc(C=O)c(O)cc4CC[C@H]3[C@@H]1CC[C@@]2(O)Cc1ccccc1

Compound: C[C@]12CC[C@@H]3c4ccc(O)c([N+](=O)[O-])c4CC[C@H]3[C@@H]1CCC2=O
Ki (Steryl-sulfatase [16]): 1400 nM
IC50 (Steryl-sulfatase [3]): 2400 nM

IC50 (Steryl-sulfatase [3]): 6700 nM
Compound: C[C@]12CC[C@@H]3c4ccc(O)c(C#N)c4CC[C@H]3[C@@H]1CCC2=O

inhibition [1]: 45%
Compound: C=Cc1c(O)ccc2c1CC[C@@H]1[C@@H]2CC[C@]2(C)C(=O)CC[C@@H]12

Inhibition activity (active/inactive) [2]: inactive
inhibition [5]: inactive
Compound: C[C@]12CC[C@@H]3c4cc(C=O)c(O)cc4CC[C@H]3[C@@H]1CCC2=O

IC50 (Steryl-sulfatase [3]): 215000 nM
Compound: C[C@]12CC[C@@H]3c4ccc(O)c(C(=O)O)c4CC[C@H]3[C@@H]1CCC2=O

Inhibition activity (active/inactive) [2]: inactive
IC50 (Steryl-sulfatase [3]): 145000 nM
inhibition [5]: inactive
Compound: C[C@]12CC[C@@H]3c4cc(Br)c(O)c(C=O)c4CC[C@H]3[C@@H]1CCC2=O

Compound: C[C@]12CC[C@@H]3c4cc(Br)c(O)cc4CC[C@H]3[C@@H]1CCC2=O
IC50 (Steryl-sulfatase [3]): 40000 nM

Compound: C[C@]12CC[C@@H]3c4ccc(O)c([N+](=O)[O-])c4CC[C@H]3[C@@H]1CC[C@@H]2O
IC50 (Steryl-sulfatase [3]): 2800 nM

Inhibition activity (active/inactive) [2]: inactive
inhibition [5]: inactive
Compound: C[C@]12CC[C@@H]3c4ccc(C=O)cc4CC[C@H]3[C@@H]1CCC2=O

Ki (Steryl-sulfatase [17]): 90 nM
Ki (Steryl-sulfatase [3]): 30 nM
Compound: C[C@]12CC[C@@H]3c4ccc(O)c(F)c4CC[C@H]3[C@@H]1CC[C@@]2(O)Cc1ccccc1
